Data reported in ChEMBL document CHEMBL4219175, “Synthesis and biological evaluation of aminothiazoles against Histoplasma capsulatum and Cryptococcus neoformans” (Bioorg Med Chem, 2018).
Values after ≈ are worked out from the molar mass of the structure shown.

Experiments:
Histoplasma capsulatum [1] = assay: Antifungal activity against Histoplasma capsulatum G217B ATCC 26032 at pH 7 measured over 5 days; assay type: functional, organism-based; settings: G217B ATCC 26032, 120 h
Outline: (§1)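 Yeasts pre-grown in HMM (37 °C, 5% CO2) to exponential phase, counted by hemacytometer, diluted into RPMI buffered with 25 mM HEPES (pH 7.0) or 25 mM MOPS (pH 5.0) at 5 x 10^5 per well; two-fold dilutions 40 to 0.078 µM, 37 °C, agitated twice daily. A595 read over 5 days, normalized to DMSO controls; 4-day data fitted by 4-parameter regression for IC50; MIC = ≤10% growth.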

Cryptococcus neoformans [2] = assay: Antifungal activity against wild type fluconazole-sensitive Cryptococcus neoformans serotype A H99 at pH 7 measured over 4 days; assay type: functional, organism-based; settings: var grubii H99 , 96 h
Outline: (§2)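 YPD-grown exponential-phase yeasts, hemacytometer-counted, diluted into RPMI buffered to pH 7.0 with 25 mM HEPES (or pH 5.0 with […] for pH comparison) at 2 x 10^3 per well; two-fold series 40 to 0.078 µM, 37 °C, agitated twice daily. A595 followed over 4 days versus DMSO controls; day-3 turbidity fitted by 4-parameter regression for IC50; MIC = growth ≤10% of untreated.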

P388D1 = assay: Cytotoxicity against mouse P388D1 cells assessed as reduction in cell viability after 72 hrs by resazurin-based fluorescence assay; settings: P388D1, 72 h
Outline: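 P388D1 cells in Ham's F-12 + 10% FBS + 2 mM L-glutamine seeded at 5 x 10^3 per well, adhered overnight, exposed to compounds 80 to 0.3 µM for 72 h. Viability read as resorufin fluorescence (530/590 nm) after 0.1 mM resazurin, pre-saturation time points, versus untreated cells; three biological replicates; IC50 by non-linear regression.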

[3] = Therapeutic index, ratio of IC50 for mouse P388D1 cells to IC50 for Histoplasma capsulatum G217B ATCC 26032; assay type: toxicity; settings: read-out: Ratio IC50
Outline: (§3)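 Ratio of P388D1 IC50 (72 h resazurin viability, 80 to 0.3 µM) to yeast IC50 from RPMI/HEPES pH 7.0 broth dilution with A595 turbidity and 4-parameter regression.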

Cryptococcus neoformans [4] = assay: Antifungal activity against wild-type fluconazole-sensitive Cryptococcus neoformans serotype D B3501 measured over 4 days; assay type: functional, organism-based; settings: B3501, 96 h; outline: as §2
Cryptococcus neoformans [5] = assay: Antifungal activity against fluconazole-resistant Cryptococcus neoformans serotype A TES9 harboring erg11 mutant measured over 4 days; assay type: functional, organism-based; settings: TES9, 96 h; outline: as §2
Cryptococcus neoformans [6] = assay: Antifungal activity against fluconazole-resistant Cryptococcus neoformans serotype A MRL862 harboring erg11 mutant measured over 4 days; assay type: functional, organism-based; settings: MRL862, 96 h; outline: as §2
[7] = Therapeutic index, ratio of IC50 for mouse P388D1 cells to IC50 for wild type Cryptococcus neoformans serotype A H99; assay type: toxicity; settings: read-out: Ratio IC50; outline: as §3
[8] = Aqueous solubility of the compound at pH 5; assay type: physicochemical; settings: aqueous medium
[9] = Aqueous solubility of the compound at pH 7; assay type: physicochemical; settings: aqueous medium
[10] = Ratio of aqueous solubility at pH 5 to aqueous solubility at pH 7; assay type: physicochemical; settings: buffer
Histoplasma capsulatum [11] = assay: Antifungal activity against Histoplasma capsulatum G217B ATCC 26032 at pH 5 measured over 5 days; assay type: functional, organism-based; settings: G217B ATCC 26032, 120 h; outline: as §1
Cryptococcus neoformans [12] = assay: Antifungal activity against wild type fluconazole-sensitive Cryptococcus neoformans serotype A H99 at pH 5 measured over 4 days; assay type: functional, organism-based; settings: var grubii H99 , 96 h; outline: as §2
Histoplasma capsulatum [13] = assay: Antifungal activity against RFP expressing Histoplasma capsulatum infected in LacZ-expressing mouse P388D1 cells incubated for 6 days measured daily by fluorescence assay; assay type: functional, organism-based
Outline: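 LacZ-expressing P388D1 macrophages (3x10^4 per well, adhered 3 h) infected with RFP Histoplasma yeasts at MOI 1:2 for 3 h, medium replaced with F-12 + 10% serum, overnight at 37 °C, then compound gradient added for 6 days. RFP fluorescence (530/590 nm) read daily; day-4 values relative to untreated infected cells fitted by non-linear regression; triplicate.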

SMILES | IC50 (Histoplasma capsulatum [1]) [µM] | MIC90 (Histoplasma capsulatum [1]) [µM] | IC50 (Cryptococcus neoformans [2]) [µM] | MIC90 (Cryptococcus neoformans [2]) [µM] | IC50 (P388D1) [µM] | selectivity ratio [3] | also measured
O=C(Nc1ncc(CC2CCCC2)s1)C1CCCCC1 | 0.76 | 1.25 (≈ 0.366 µg/mL) | > 20 | > 40 | > 40 | > 53 | –
O=C(CCC1CCCCC1)Nc1ncc(Cc2cccc3c2CCC3)s1 | 0.38 | 0.63 (≈ 0.232 µg/mL) | > 20 | > 40 | > 40 | > 105 | –
OC(Cn1cncn1)(Cn1cncn1)c1ccc(F)cc1F [FLUCONAZOLE] | – | – | 0.95 | 4.08 (≈ 1.25 µg/mL) | – | – | IC50 (Cryptococcus neoformans [4]): 0.13 µM; MIC90 (Cryptococcus neoformans [4]): 2.04 µM (≈ 0.625 µg/mL); IC50 (Cryptococcus neoformans [5]): 27.4 µM; MIC90 (Cryptococcus neoformans [5]): 65.4 µM (≈ 20 µg/mL); IC50 (Cryptococcus neoformans [6]): 14.6 µM; MIC90 (Cryptococcus neoformans [6]): 32.7 µM (≈ 10 µg/mL)
O=C(Nc1ncc(Cc2cccc3nsnc23)s1)C1CCCCC1 | 1.54 | 2.5 (≈ 0.896 µg/mL) | 1.52 | 5 (≈ 1.79 µg/mL) | > 40 | > 26 | selectivity ratio [7]: > 26
O=C(CCC1CCCCC1)Nc1ncc(Cc2cccc3c2CCCC3)s1 | 0.9 | 2.5 (≈ 0.956 µg/mL) | > 20 | > 40 | 24.3 | 27 | –
O=C(CCC1CCCCC1)Nc1ncc(Cc2ccncc2)s1 | 7.67 | 20 (≈ 6.59 µg/mL) | > 20 | – | > 40 | > 5 | solubility [8]: 140 µg/mL (≈ 425 µM); solubility [9]: 40 µg/mL (≈ 121 µM); Ratio [10]: 3.5; IC50 (Histoplasma capsulatum [11]): 11.1 µM; MIC90 (Histoplasma capsulatum [11]): 40 µM (≈ 13.2 µg/mL); IC50 (Cryptococcus neoformans [12]): > 20 µM; MIC90 (Cryptococcus neoformans [12]): > 40 µM
O=C(CCC1CCCCC1)Nc1ncc(Cc2ccnc3ccccc23)s1 | > 20 | > 40 | > 20 | – | – | – | solubility [8]: 5 µg/mL (≈ 13.2 µM); solubility [9]: 3 µg/mL (≈ 7.9 µM); Ratio [10]: 1.7; IC50 (Histoplasma capsulatum [11]): 15.7 µM; MIC90 (Histoplasma capsulatum [11]): 40 µM (≈ 15.2 µg/mL); IC50 (Cryptococcus neoformans [12]): > 20 µM; MIC90 (Cryptococcus neoformans [12]): > 40 µM
CCc1cnc(NC(=O)CCC2CCCCC2)s1 | > 20 | > 40 | > 20 | > 40 | – | – | –
O=C(c1cnc(NC(=O)C2CCCCC2)s1)c1cccc2ccccc12 | 0.19 | 0.31 (≈ 0.113 µg/mL) | 0.89 | 2.5 (≈ 0.911 µg/mL) | > 40 | > 211 | selectivity ratio [7]: > 45; IC50 (Cryptococcus neoformans [4]): 0.38 µM; MIC90 (Cryptococcus neoformans [4]): 1.25 µM (≈ 0.456 µg/mL); IC50 (Cryptococcus neoformans [5]): 0.47 µM; MIC90 (Cryptococcus neoformans [5]): 1.25 µM (≈ 0.456 µg/mL); IC50 (Cryptococcus neoformans [6]): 0.41 µM; MIC90 (Cryptococcus neoformans [6]): 1.25 µM (≈ 0.456 µg/mL); MIC (Histoplasma capsulatum [13]; 144 h): 1.25 µM (≈ 0.456 µg/mL); IC50 (Histoplasma capsulatum [13]; P388D1, 144 h): 0.71 µM
O=C(CCC1CCCCC1)Nc1ncc(Cc2cccc3ccoc23)s1 | 0.4 | 0.63 (≈ 0.232 µg/mL) | > 20 | > 40 | 17.8 | 44 | –
O=C(Nc1ncc(Cc2cccnc2)s1)C1CCCCC1 | > 20 | – | > 20 | – | – | – | solubility [8]: 590 µg/mL (≈ 1960 µM); solubility [9]: 340 µg/mL (≈ 1130 µM); Ratio [10]: 1.7; IC50 (Histoplasma capsulatum [11]): > 20 µM; MIC90 (Histoplasma capsulatum [11]): > 40 µM; IC50 (Cryptococcus neoformans [12]): > 20 µM; MIC90 (Cryptococcus neoformans [12]): > 40 µM
O=C(CCC1CCCCC1)Nc1ncc(Cc2ccccn2)s1 | 8.09 | 20 (≈ 6.59 µg/mL) | > 20 | – | > 40 | > 5 | solubility [8]: 60 µg/mL (≈ 182 µM); solubility [9]: 40 µg/mL (≈ 121 µM); Ratio [10]: 1.5; IC50 (Histoplasma capsulatum [11]): > 20 µM; MIC90 (Histoplasma capsulatum [11]): > 40 µM; IC50 (Cryptococcus neoformans [12]): > 20 µM; MIC90 (Cryptococcus neoformans [12]): > 40 µM
O=C(CCC1CCCCC1)Nc1ncc(Cc2cccc3ccsc23)s1 | 0.92 | 5 (≈ 1.92 µg/mL) | > 20 | > 40 | 18.9 | 21 | –
O=C(Nc1ncc(Cc2cccc3ccoc23)s1)C1CCCCC1 | 0.42 | 1.25 (≈ 0.426 µg/mL) | 0.62 | 2.5 (≈ 0.851 µg/mL) | > 40 | > 95 | selectivity ratio [7]: > 65; IC50 (Cryptococcus neoformans [4]): 0.32 µM; MIC90 (Cryptococcus neoformans [4]): 0.63 µM (≈ 0.214 µg/mL); IC50 (Cryptococcus neoformans [5]): 0.41 µM; MIC90 (Cryptococcus neoformans [5]): 0.63 µM (≈ 0.214 µg/mL); IC50 (Cryptococcus neoformans [6]): 0.15 µM; MIC90 (Cryptococcus neoformans [6]): 0.63 µM (≈ 0.214 µg/mL)
O=C(CCC1CCCCC1)Nc1ncc(Cc2ccccc2)s1 | 0.8 | 1.25 (≈ 0.411 µg/mL) | > 20 | > 40 | > 40 | > 50 | –
